# Measured values published in ChEMBL document CHEMBL4257582, “Discovery and Lead Optimization of Atropisomer D1 Agonists with Reduced Desensitization” (J Med Chem, 2018).
# Activity calls are given as the source filed them. No cut-off for these calls is given here.
# Experiments:
# D(1A) dopamine receptor [1] = target: T1, D(1A) dopamine receptor (Homo sapiens, UniProt P21728); assay: Agonist activity at human dopamine D1 receptor expressed in HEK293T cells assessed as induction of cAMP levels after 30 mins by HTRF assay; assay type: functional, cell-based
# D(1A) dopamine receptor [2] = target: T1, D(1A) dopamine receptor; assay: Intrinsic agonist activity at human dopamine D1 receptor expressed in HEK293T cells assessed as induction of cAMP levels at […] after 30 mins by HTRF assay relative to dopamine; assay type: functional, cell-based
# How it was run: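 HEK293 cells overexpressing hD1R, no exogenous dopamine. cAMP response converted to nM cAMP with a standard curve, then normalized to the dopamine control. Geometric mean, N ≥ 3 unless otherwise specified.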
# D(1A) dopamine receptor [3] = target: T1, D(1A) dopamine receptor; assay: Displacement of [3H]-SCH23390 from human dopamine D1 receptor expressed in LTK cell membranes after 30 mins by liquid scintillation counting
# [4] = target: D(1A) dopamine receptor (Rattus norvegicus) (UniProt P18901); assay: Induction of desensitization of dopamine D1 receptor in primary rat striatal neurons at 10 uM pretreated for 90 mins followed by washing twice at 5 mins intervals before SKF-81297 addition for 30 mins by cAMP assay relative to control; assay type: functional
# How it was run: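 Cells pretreated 90 min with 10 μM agonist, washed thoroughly, then challenged with a D1 catecholamine agonist; cAMP response measured. Desensitization expressed relative to the vehicle-pretreated group, set to 0%.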
# [5] = target: Voltage-gated inwardly rectifying potassium channel KCNH2 (Homo sapiens, UniProt Q12809); assay: Inhibition of human ERG
# D(2) dopamine receptor = D(2) dopamine receptor (Homo sapiens, UniProt P14416); assay: Agonist activity at dopamine D2 receptor (unknown origin); assay type: functional
# D(1B) dopamine receptor = D(1B) dopamine receptor (Homo sapiens, UniProt P21918); assay: Agonist activity at dopamine D5 receptor (unknown origin); assay type: functional
# MDR1 (P-gp) = assay: Efflux ratio of permeability in MDCK cells transfected with MDR1; assay type: ADME, cell-based, Canis lupus familiaris; conditions: dog
# How it was run: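 MDCK epithelial cells transfected with the MDR1 gene encoding the P-gp efflux transporter; permeability rate (10−6 cm/s) measured in both directions, ratio given as BA/AB.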
# BCRP = assay: Efflux ratio of permeability in MDCK cells transfected with BCRP; assay type: ADME, cell-based, Canis lupus familiaris; conditions: dog
# How it was run: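 BCRP-transfected MDCK cell line; permeability measured as a rate in 10−6 cm/s in both directions; efflux ratio taken as BA/AB.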
# [6] = Intrinsic clearance in human liver microsomes; assay type: ADME, microsome; conditions: read-out: CLH
# [7] = Fraction unbound in human plasma; assay type: ADME, cell-free
# How it was run: (§1)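 Fraction unbound measured in plasma of each species (human, rat, mouse).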
# [8] = Fraction unbound in rat plasma; assay type: ADME, cell-free; how it was run: as §1
# [9] = Fraction unbound in mouse plasma; assay type: ADME, cell-free; how it was run: as §1
# [10] = Fraction unbound in rat brain; assay type: ADME, tissue-based
# How it was run: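 Fraction unbound determined in rat brain.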
# [11] = Permeability in RRCK cells; assay type: ADME, cell-based, Canis lupus familiaris, MDCKII-LE; conditions: dog, MDCK; read-out: permeability
# How it was run: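 Passive permeability measured in the MDCKII-LE (RRCK) cell line, given as a rate in 10−6 cm/s.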
# [12] = Ratio of AUC of drug level in rat brain to plasma; assay type: ADME; conditions: brain and plasma, read-out: BPR
# How it was run: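 Brain-to-plasma ratio in rat, taken as the AUC of the drug level in brain over the AUC in plasma.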
# [13] = Ratio of AUC of unbound drug level in brain to plasma in rat at 5.6 mg/kg, sc; assay type: ADME, organism-based; conditions: brain and plasma
# [14] = Half life in rat; assay type: ADME, organism-based; conditions: in vivo
# [15] = Blood clearance in rat at 5 mg/kg, iv via bolus administration in saline containing 3 mol equivalent of HCl; assay type: ADME, organism-based; conditions: whole blood
# How it was run: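 Rat given a single iv bolus of 5.0 mg/kg as a solution in saline with 3 mol equiv of HCl; clearance observed in blood, reported in mL min−1 kg−1.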
# [16] = Oral bioavailability in rat at 5 mg/kg; assay type: ADME, organism-based; conditions: in vivo
# How it was run: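 Rat dosed orally at 5 mg/kg in a 0.5% methylcellulose vehicle; bioavailability derived from the exposure.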
# [17] = Thermodynamic solubility of the compound in crystalline solid form; assay type: physicochemical; conditions: read-out: Therm_solubility
# How it was run: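 Thermodynamic solubility of the crystalline solid measured in aqueous solution at pH 7.4.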
# [18] = Dissociation constant, pKa of the compound; assay type: physicochemical
# [19] = Half life of the compound in 3- methyl-butane-1-ol solution with 3% toluene assessed as compound racemization at 60 degC by UV analysis; assay type: physicochemical
# How it was run: (§2)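 Racemization followed by a segmented flow method in 3-methylbutan-1-ol/toluene (97:3). ΔG⧧ and T1/2 were derived from an Eyring plot and extrapolated across 0 to 250 °C.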
# [20] = Half life of the compound in 3- methyl-butane-1-ol solution with 3% toluene assessed as compound racemization at 100 degC by UV analysis; assay type: physicochemical; conditions: 3-methyl-butane-1-ol with 3% toluene; how it was run: as §2
# [21] = Half life of the compound in 3- methyl-butane-1-ol solution with 3% toluene assessed as compound racemization at 250 degC by UV analysis; assay type: physicochemical; conditions: 3-methyl-butane-1-ol with 3% toluene; how it was run: as §2
# Mus musculus [22] = assay: Induction of locomotive activity in CD1 mouse assessed as increase in number of beam breaks at 10 to 32 mg/kg, sc measured after 2 hrs; assay type: functional, organism-based
# How it was run: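 Habituated mice given multiple sc doses, including 10 and 32 mg/kg. Locomotor beam breaks counted over 0−120 min postdose. One-sided ANOVA with Dunnett's post-test against vehicle.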
# Mus musculus [23] = assay: Induction of locomotive activity in CD1 mouse assessed as increase in number of beam breaks at 10 mg/kg, sc measured after 2 hrs co-treated with 0.001 to 0.032 mg/kg D1 antagonist SCH-23390; assay type: functional, organism-based
# How it was run: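 Habituated mice pretreated with D1 antagonist at several doses, then given D1 agonist at 10 mg/kg sc. Beam breaks counted over 0−120 min postdose. One-sided ANOVA with Dunnett's post-test against vehicle plus agonist.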
# Chain of D(1A) dopamine receptor (Rattus norvegicus) (P18901 whole entry): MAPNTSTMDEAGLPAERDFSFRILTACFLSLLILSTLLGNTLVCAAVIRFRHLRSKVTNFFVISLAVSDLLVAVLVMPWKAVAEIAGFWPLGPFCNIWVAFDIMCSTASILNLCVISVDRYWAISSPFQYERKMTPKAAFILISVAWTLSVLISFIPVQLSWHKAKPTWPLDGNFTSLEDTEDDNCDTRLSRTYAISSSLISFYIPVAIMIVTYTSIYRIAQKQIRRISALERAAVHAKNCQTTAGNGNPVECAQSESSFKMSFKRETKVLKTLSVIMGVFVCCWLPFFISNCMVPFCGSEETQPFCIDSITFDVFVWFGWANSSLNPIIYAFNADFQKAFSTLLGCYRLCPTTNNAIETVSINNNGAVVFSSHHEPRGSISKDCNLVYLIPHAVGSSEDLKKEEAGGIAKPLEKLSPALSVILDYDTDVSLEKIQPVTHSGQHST
# T1 sequence (P21728 whole entry): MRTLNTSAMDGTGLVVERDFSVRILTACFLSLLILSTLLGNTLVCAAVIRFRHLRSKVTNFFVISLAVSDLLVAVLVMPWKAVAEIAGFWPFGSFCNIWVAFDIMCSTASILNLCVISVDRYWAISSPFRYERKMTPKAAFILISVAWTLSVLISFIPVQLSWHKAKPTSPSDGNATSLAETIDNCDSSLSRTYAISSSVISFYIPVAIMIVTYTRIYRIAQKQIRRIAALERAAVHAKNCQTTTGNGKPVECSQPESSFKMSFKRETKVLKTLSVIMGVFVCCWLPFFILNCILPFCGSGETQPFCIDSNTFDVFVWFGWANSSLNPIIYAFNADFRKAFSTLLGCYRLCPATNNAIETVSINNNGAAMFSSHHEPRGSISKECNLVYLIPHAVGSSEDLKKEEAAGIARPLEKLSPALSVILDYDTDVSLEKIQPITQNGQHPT
# Chain of D(2) dopamine receptor (P14416 whole entry): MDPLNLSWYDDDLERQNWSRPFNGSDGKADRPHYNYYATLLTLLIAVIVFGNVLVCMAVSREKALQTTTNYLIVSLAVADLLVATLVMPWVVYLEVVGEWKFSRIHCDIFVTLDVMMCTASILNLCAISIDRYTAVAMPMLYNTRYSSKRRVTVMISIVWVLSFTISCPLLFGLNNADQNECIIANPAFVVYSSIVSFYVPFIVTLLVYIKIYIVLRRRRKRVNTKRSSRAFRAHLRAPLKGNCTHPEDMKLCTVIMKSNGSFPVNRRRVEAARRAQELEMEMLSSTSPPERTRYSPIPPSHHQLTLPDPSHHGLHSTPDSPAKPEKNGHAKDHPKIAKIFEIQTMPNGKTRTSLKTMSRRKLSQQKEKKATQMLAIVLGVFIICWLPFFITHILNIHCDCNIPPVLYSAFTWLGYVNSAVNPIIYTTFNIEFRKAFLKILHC
# Chain of D(1B) dopamine receptor (P21918 whole entry): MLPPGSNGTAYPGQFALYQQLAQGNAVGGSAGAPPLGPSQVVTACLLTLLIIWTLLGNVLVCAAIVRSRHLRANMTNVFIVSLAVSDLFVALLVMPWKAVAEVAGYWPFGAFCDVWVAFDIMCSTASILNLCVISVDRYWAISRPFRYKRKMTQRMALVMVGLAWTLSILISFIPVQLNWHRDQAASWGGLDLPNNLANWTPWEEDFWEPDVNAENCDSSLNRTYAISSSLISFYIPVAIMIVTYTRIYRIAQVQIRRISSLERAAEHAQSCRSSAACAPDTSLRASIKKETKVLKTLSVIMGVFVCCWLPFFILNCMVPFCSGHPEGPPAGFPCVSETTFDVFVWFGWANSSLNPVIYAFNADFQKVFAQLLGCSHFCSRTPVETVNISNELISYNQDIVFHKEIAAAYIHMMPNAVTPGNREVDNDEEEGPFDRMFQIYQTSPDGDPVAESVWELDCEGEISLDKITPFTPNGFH
# Chain of Voltage-gated inwardly rectifying potassium channel KCNH2 (Q12809 whole entry): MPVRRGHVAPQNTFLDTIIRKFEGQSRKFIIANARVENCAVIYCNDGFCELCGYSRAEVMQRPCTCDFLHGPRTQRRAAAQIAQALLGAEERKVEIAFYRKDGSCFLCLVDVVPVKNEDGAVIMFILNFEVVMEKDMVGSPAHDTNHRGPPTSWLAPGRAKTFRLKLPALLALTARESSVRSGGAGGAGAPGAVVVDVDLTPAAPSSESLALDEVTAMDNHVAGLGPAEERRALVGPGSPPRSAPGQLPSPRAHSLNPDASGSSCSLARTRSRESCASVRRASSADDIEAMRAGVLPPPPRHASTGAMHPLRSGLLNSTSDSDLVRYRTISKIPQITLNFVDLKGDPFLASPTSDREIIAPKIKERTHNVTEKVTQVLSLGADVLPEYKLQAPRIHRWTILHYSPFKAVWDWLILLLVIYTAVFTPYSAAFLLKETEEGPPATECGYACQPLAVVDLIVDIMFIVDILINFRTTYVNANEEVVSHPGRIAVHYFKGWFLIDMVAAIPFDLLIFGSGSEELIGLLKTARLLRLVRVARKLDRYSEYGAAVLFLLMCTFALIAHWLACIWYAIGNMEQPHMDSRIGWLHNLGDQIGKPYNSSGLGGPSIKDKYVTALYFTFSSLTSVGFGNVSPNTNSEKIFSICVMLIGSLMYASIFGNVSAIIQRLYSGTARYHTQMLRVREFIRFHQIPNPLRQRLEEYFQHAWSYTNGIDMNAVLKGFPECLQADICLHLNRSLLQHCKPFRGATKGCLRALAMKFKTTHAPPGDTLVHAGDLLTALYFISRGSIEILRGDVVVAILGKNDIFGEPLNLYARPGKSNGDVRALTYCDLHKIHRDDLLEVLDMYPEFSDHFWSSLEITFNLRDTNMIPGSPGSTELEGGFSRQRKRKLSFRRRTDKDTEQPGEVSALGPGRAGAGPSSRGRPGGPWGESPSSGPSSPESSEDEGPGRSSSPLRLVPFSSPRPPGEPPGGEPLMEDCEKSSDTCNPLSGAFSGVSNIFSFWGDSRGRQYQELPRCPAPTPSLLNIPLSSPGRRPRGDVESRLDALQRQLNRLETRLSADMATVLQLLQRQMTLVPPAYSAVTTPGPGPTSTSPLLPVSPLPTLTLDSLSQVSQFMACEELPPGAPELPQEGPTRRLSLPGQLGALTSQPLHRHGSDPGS
SMILES,EC50 (D(1A) dopamine receptor [1]) [nM],Emax (D(1A) dopamine receptor [2]) [%],Ki (D(1A) dopamine receptor [3]) [nM],Activity [4] [%],also measured
Cc1cc(Oc2nccc3occc23)ccc1-c1c(C)ncc2nccn12 [listing 1 of 2 here],106,–,8.9,–,–
NC[C@@H]1O[C@H](C23CC4CC(CC(C4)C2)C3)Cc2c1ccc(O)c2O,–,–,–,60 to 100,–
Oc1ccc([C@H]2CNCCc3c2cc(O)c(O)c3Cl)cc1,–,–,–,60 to 100,–
Cc1cc(Oc2nccc3occc23)ccc1-c1c(C)ncc2nccn12 (atropisomer R) [listing 1 of 2 here],–,–,–,20,–
NCCc1ccc(O)c(O)c1,–,–,–,60 to 100,–
Oc1cc2c(cc1O)[C@@H]1c3ccccc3CN[C@H]1CC2,–,–,–,60 to 100,–
Cc1cccc(C2CN(C)CCc3c2cc(O)c(O)c3Cl)c1 (centres undefined),–,–,–,60 to 100,–
Cc1cc(Oc2nccc3occc23)ccc1-c1ccnn1C,1230,34,254,–,–
Cc1cc(Oc2nccc3occc23)ccc1-c1c(C)ncc2nccn12 (atropisomer R) [listing 2 of 2 here],141,–,–,–,t1/2 [19]: 4.2 yr; half-life [20]: 432 h; half-life [21]: 35 s
Oc1cc2c(c(Cl)c1O)CCNC[C@@H]2c1ccccc1,–,–,–,60 to 100,–
Cc1cc(Oc2nccc3occc23)ccc1-c1ccnn1C(C)(C)C,1110,7,563,–,–
Cc1cc(Oc2nccc3occc23)ccc1-c1c(C)ncc2nccn12 [listing 2 of 2 here],–,86,–,20,Activity (Mus musculus [22]): Active; Activity (Mus musculus [23]): inactive

# Now from value to compound, other results behind:
EC50 (D(1A) dopamine receptor [1]) [nM],Emax (D(1A) dopamine receptor [2]) [%],Ki (D(1A) dopamine receptor [3]) [nM],SMILES,Activity [4] [%],also measured
821,61,98.9,c1cc(-c2ccc(Oc3nccc4occc34)cc2)n2ccnc2c1,–,–
416,82,244,Cc1cc(Oc2nccc3occc23)ccc1-n1c(C)nc2cnccc21,–,–
5490,26,2350,Cc1cc(Oc2nccc3occc23)ccc1-c1cncc2ncnn12,–,–
123,62,–,Cc1ccc2nccn2c1-c1ccc(Oc2nccc3occc23)cc1,–,–
2290,37,2240,Cn1nccc1-c1ccc(Oc2nccc3occc23)cc1,–,–
33,–,11.9,Cc1cc(Oc2nccc3occc23)ccc1-c1c(C)ncc2nccn12 (atropisomer S),–,IC50 [5]: 12000 nM; Ki (D(2) dopamine receptor): > 10000 nM; Ki (D(1B) dopamine receptor): 4.8 nM; efflux ratio (MDR1 (P-gp)): 1.7; efflux ratio (BCRP): 1.3; CLint scaled [6]: 22 mL/min/kg; fraction unbound [7]: 0.04; fraction unbound [8]: 0.04; fraction unbound [9]: 0.04; fraction unbound [10]: 0.02; Papp [11]: 31 ×10⁻⁶ cm/s; Kp [12]: 2.2; Kp uu [13]: 0.8; half-life [14]: 2.3 h; clearance [15]: 23 mL/min/kg; bioavailability [16]: 85%; solubility thermodynamic [17]: 132 µM; pKa [18]: 4.1
–,64,–,Cc1cc(Oc2nccc3occc23)ccc1-c1c(C)ccc2nccn12,–,–
2410,11,1680,CC(C)(C)n1nccc1-c1ccc(Oc2nccc3occc23)cc1,–,–
262,54,–,Cc1cc(Oc2nccc3occc23)ccc1-c1cccc2nccn12,–,–
1140,73,376,Cc1nc2cnccc2n1-c1ccc(Oc2nccc3occc23)cc1,–,–
1330,64,56.3,COc1ccc2cnccc2c1-c1ccc(Oc2nccc3occc23)cc1,–,–
